Active and inactive are the calls of the source. No cut-off for these calls is given here.
How the values were obtained:
[1] = target: T1, Tyrosine-protein phosphatase non-receptor type 1 (Rattus norvegicus) (UniProt P20417); assay: Inhibition of PTPase activity using recombinant Protein-tyrosine phosphatase 1B as the enzyme and IR-triphosphopeptide as substrate at 50 uM
T1 sequence (whole entry): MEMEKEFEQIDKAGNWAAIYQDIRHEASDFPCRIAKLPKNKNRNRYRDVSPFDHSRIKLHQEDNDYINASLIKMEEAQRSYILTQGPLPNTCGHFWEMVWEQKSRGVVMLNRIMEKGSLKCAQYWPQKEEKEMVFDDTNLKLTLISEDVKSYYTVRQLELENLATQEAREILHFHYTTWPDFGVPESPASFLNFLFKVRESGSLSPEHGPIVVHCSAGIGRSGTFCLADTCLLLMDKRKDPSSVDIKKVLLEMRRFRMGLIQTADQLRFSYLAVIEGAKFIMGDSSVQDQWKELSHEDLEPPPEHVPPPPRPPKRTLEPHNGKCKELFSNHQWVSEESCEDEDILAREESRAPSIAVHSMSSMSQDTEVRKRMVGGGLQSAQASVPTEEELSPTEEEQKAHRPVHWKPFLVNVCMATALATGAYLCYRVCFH
How it was run: (§1)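 Recombinant rat PTP1B (human 321-aa form assayed the same way), activity about 1000-2000 nmol/min/mg, preincubated with compound for 10 min at 37 °C in HEPES pH 7.4. The reaction is started with 50 µM triphosphorylated insulin receptor 1142-1153 dodecapeptide and run 30 min at 37 °C. Released phosphate read by malachite green-molybdate at 650 nm, in quadruplicate. Result is percent inhibition versus control.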

[2] = target: T2, Tyrosine-protein phosphatase non-receptor type 1 (Mus musculus) (UniProt P35821); assay: Ability to decrease plasma insulin levels in mouse at a dose 100 mg/kg/day; assay type: functional, organism-based
T2 sequence (whole entry): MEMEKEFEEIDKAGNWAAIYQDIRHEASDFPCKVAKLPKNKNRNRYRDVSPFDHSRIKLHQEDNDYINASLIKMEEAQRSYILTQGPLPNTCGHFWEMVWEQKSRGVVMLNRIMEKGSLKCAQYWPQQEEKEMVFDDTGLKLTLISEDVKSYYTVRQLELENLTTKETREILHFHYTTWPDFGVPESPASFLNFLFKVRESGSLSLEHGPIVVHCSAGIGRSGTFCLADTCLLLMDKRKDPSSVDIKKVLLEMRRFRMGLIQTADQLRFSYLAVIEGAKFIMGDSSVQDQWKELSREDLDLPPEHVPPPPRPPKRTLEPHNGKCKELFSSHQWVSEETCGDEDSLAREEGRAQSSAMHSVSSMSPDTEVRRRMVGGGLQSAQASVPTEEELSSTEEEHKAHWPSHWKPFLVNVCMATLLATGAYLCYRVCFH
How it was run: (§2)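 Diabetic db/db or ob/ob mice dosed orally once daily for 4 days. Plasma glucose and insulin reported as percent change from a vehicle-treated group. 4-6 mice per group. Significance set at p < 0.05 or p < 0.01 versus vehicle; NS means generally less than -15% change.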

[3] = target: T2, Tyrosine-protein phosphatase non-receptor type 1 (Mus musculus); assay: In vivo ability to decrease plasma glucose levels in diabetic C57BL/KsJ ob/ob mouse at a dose 100 mg/kg/day; assay type: functional, organism-based; how it was run: as §2
[4] = target: T1, Tyrosine-protein phosphatase non-receptor type 1 (Rattus norvegicus); assay: Inhibition of Protein-tyrosine phosphatase 1B activity in rat hepatic membrane at a concentration of 50 uM using pNPP as the substrate; assay type: cell membranes; conditions: Liver
How it was run: (§3)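 Liver membranes from male Sprague-Dawley rats (100-150 g), about 30 µg protein per well. Preincubated 10 min at 37 °C with compound in 1.25% DMSO in 50 mM HEPES pH 7.4. Then 6.33 mM pNPP for 30 min at 37 °C, stopped with NaOH. p-Nitrophenol read at 410 nm. Run in triplicate. Reported as percent of untreated control.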

Mus musculus [5] = assay: Evaluated in vivo for their ability to decrease plasma glucose levels in diabetic C57BL/KsJ db/db mouse at a dose 100 mg/kg/day, *p indicates <0.05; assay type: functional
How it was run: (§4)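 Mice dosed orally once daily for 4 days; plasma glucose and insulin measured and expressed as percent change versus a vehicle-treated group (mean ± SE, 4-6 mice/group). NS is generally less than -15% change. Significance is versus vehicle-treated mice.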

[6] = target: T3, Tyrosine-protein phosphatase non-receptor type 1 (Rattus norvegicus, UniProt P20417); assay: Inhibition of PTPase activity in rat hepatic membrane at a concentration of 50 uM using pNPP as the substrate; assay type: cell membranes, Liver; how it was run: as §3
T3 sequence (P20417 whole entry): T1 sequence (whole entry)

[7] = target: T1, Tyrosine-protein phosphatase non-receptor type 1 (Rattus norvegicus); assay: Inhibition of PTPase activity using recombinant r-PTP1B as the enzyme and IR-triphosphopeptide as substrate at 50 uM
How it was run: (§5)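 Rat recombinant PTP1B in 33 mM TRIS-HCl, 2 mM EDTA, 50 mM β-mercaptoethanol, pH 7.4 (about 1000-2000 nmol/min/mg). Preincubated 10 min at 37 °C with or without compound in HEPES buffer pH 7.4. Released phosphate read by malachite green-ammonium molybdate at 650 nm against a phosphate standard. Quadruplicates. IC50 by four-parameter logistic fit.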

[8] = target: T4, Tyrosine-protein phosphatase non-receptor type 1 (Homo sapiens, UniProt P18031); assay: Concentration required to inhibit PTPase activity, recombinant Protein Tyrosine Phosphatase 1b as the enzyme; how it was run: as §5
T4 sequence (P18031 whole entry): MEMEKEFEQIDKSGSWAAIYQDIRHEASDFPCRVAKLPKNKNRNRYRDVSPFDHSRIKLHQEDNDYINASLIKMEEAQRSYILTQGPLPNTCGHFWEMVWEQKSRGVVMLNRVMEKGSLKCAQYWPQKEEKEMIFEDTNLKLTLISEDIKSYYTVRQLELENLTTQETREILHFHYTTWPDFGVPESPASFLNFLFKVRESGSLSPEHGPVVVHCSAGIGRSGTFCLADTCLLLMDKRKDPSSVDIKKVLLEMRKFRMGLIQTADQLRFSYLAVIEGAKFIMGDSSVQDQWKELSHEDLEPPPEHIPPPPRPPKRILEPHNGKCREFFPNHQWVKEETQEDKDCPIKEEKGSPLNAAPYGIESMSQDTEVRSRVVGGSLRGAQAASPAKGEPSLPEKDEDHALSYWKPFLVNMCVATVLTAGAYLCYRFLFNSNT

[9] = target: T1, Tyrosine-protein phosphatase non-receptor type 1 (Rattus norvegicus); assay: Inhibition of PTPase (PTP1B) activity in rat hepatic membrane at 50 uM concentration, using pNPP as the substrate; assay type: cell membranes; conditions: Liver; how it was run: as §3
[10] = target: T3, Tyrosine-protein phosphatase non-receptor type 1; assay: Inhibition of PTPase activity using recombinant r-PTP1B as the enzyme and IR-triphosphopeptide as substrate; how it was run: as §5
Mus musculus [11] = assay: Evaluated in vivo for their ability to decrease plasma glucose levels in diabetic C57BL/KsJ db/db mouse at a dose 100 mg/kg/day. *p indicates <0.05; assay type: functional; how it was run: as §4
[12] = target: T3, Tyrosine-protein phosphatase non-receptor type 1; assay: Inhibition of PTPase activity using recombinant Protein-tyrosine phosphatase 1B and IR-triphosphopeptide as substrate; ND is no data.
Mus musculus [13] = assay: Evaluated for their ability to decrease plasma insulin levels in mouse at a dose 100 mg/kg/day, **p indicates <0.01; assay type: functional; how it was run: as §2
Mus musculus [14] = assay: Evaluated in vivo for their ability to decrease plasma glucose levels in diabetic C57BL/KsJ ob/ob mouse at a dose 100 mg/kg/day, **p indicates <0.01; assay type: functional; how it was run: as §4
[15] = target: T3, Tyrosine-protein phosphatase non-receptor type 1; assay: Inhibition of PTPase activity using recombinant r-PTP1B and IR-triphosphopeptide as substrate; ND is no data.; how it was run: as §5
Mus musculus [16] = assay: Evaluated in vivo for their ability to decrease plasma glucose levels in diabetic C57BL/KsJ db/db mouse at a dose 100 mg/kg/day.,*p indicates <0.05; assay type: functional; how it was run: as §4
Mus musculus [17] = assay: Evaluated in vivo for their ability to decrease plasma glucose levels in diabetic C57BL/KsJ db/db mouse at a dose 100 mg/kg/day; NS is non significant; assay type: functional, organism-based; how it was run: as §2
[18] = target: T1, Tyrosine-protein phosphatase non-receptor type 1 (Rattus norvegicus); assay: Inhibition of PTPase activity using recombinant r-PTP1B as the enzyme and IR-triphosphopeptide as substrate at 10 uM; how it was run: as §1

| Compound | Decrease [2] | Decrease [3] | IC50 [8] [nM] | inhibition [9] [%] | also measured |
| --- | --- | --- | --- | --- | --- |
| CC/C(=C/Cn1oc(=O)[nH]c1=O)c1cccc(OCc2nc(-c3ccc(C(F)(F)F)cc3)oc2C)c1 | Not significant | Not significant | – | – | inhibition [1]: 80%; inhibition [4]: 56%; Decrease (Mus musculus [5]): 65% |
| Cc1oc(-c2ccc(C(F)(F)F)cc2)nc1COc1cccc(/C(=C/Cn2oc(=O)[nH]c2=O)c2ccc(Cl)cc2)c1 | Not significant | Not significant | – | – | Inhibition % [6]: 27%; inhibition [7]: 1.4% |
| CCCC/C(=C\Cn1oc(=O)n(CC(=O)O)c1=O)c1cccc(OCc2cc(Cl)cc(Cl)c2)c1 | – | – | 48000 | 31 | – |
| C/C(=C\CC1OC(=O)NC1=O)c1cccc(OCc2nc(-c3ccc(OC(F)(F)F)cc3)oc2C)c1 (stereo not given) | Not significant | Not significant | – | 27 | IC50 [10]: 46000 nM; Decrease (Mus musculus [11]): 40% |
| C/C(=C\Cc1nnn[nH]1)c1cccc(OCc2nc(-c3ccc(OC(F)(F)F)cc3)oc2C)c1 | – | – | 13000 | 29 | – |
| C/C(=C\Cn1oc(=O)[nH]c1=O)c1cccc(OCc2nc(-c3ccccc3)oc2C)c1 (stereo in doubt; 67) | – | – | – | – | IC50 [12]: Not significant; Decrease (Mus musculus [13]): 75%; Decrease (Mus musculus [14]): 30%; Decrease (Mus musculus [5]): 28% |
| CCC/C(=C/Cn1oc(=O)[nH]c1=O)c1cccc(OCc2nc(-c3ccc(C(F)(F)F)cc3)oc2C)c1 | Not significant | Not significant | – | 58 | IC50 [15]: Not significant; Decrease (Mus musculus [16]): 55% |
| Cc1oc(-c2ccc(C(F)(F)F)cc2)nc1COc1cccc(/C(=C/Cn2oc(=O)[nH]c2=O)c2ccc(F)cc2)c1 | – | – | – | – | Inhibition % [6]: 28%; Decrease (Mus musculus [13]): 38%; inhibition [7]: 1.2%; Decrease (Mus musculus [14]): 34% |
| CCCCc1oc2ccccc2c1COc1cccc(/C(C)=C/Cn2oc(=O)[nH]c2=O)c1 | – | – | – | – | IC50 [10]: 2700 nM; Inhibition % [6]: 33% |
| CCCC/C(=C\Cn1oc(=O)n(CC(=O)O)c1=O)c1cccc(Oc2cc(Cl)cc(Cl)c2)c1 | – | – | 1300 | 63 | – |
| C/C(=C\Cn1oc(=O)[nH]c1=O)c1ccc(OCCc2nc(-c3ccc(C(F)(F)F)cc3)oc2C)cc1 | Not significant | Not significant | – | 63 | IC50 [10]: 1600 nM; Decrease (Mus musculus [17]): inactive |
| CCCC/C(=C\Cn1oc(=O)[nH]c1=O)c1cccc(Oc2cc(Cl)cc(Cl)c2)c1 | – | – | – | – | IC50 [10]: 1600 nM; Inhibition % [6]: 23% |
| Cc1oc(-c2ccc(C(F)(F)F)cc2)nc1COc1cccc(/C=C/Cn2oc(=O)[nH]c2=O)c1 | Not significant | Not significant | – | 49 | IC50 [15]: Not significant; Decrease (Mus musculus [17]): inactive |
| Cc1oc(-c2ccc(C(F)(F)F)cc2)nc1COc1cccc(C2CC2Cn2oc(=O)[nH]c2=O)c1 (stereo not given) | Not significant | Not significant | – | 51 | inhibition [18]: 28%; Decrease (Mus musculus [11]): 36% |

Further lines, with some results ahead:

| Decrease [2] | Decrease [3] | IC50 [8] [nM] | inhibition [9] [%] | Compound | also measured |
| --- | --- | --- | --- | --- | --- |
| – | – | 160 | 57 | CCCCCCCC/C(=C/Cn1oc(=O)n(CC(=O)O)c1=O)c1cccc(OCc2nc(-c3ccc(C(F)(F)F)cc3)oc2C)c1 | – |
| Not significant | Not significant | – | – | C/C(Cn1oc(=O)[nH]c1=O)=C(\C)c1cccc(OCc2nc(-c3ccc(C(F)(F)F)cc3)oc2C)c1 | IC50 [12]: Not significant; inhibition [4]: 54%; Decrease (Mus musculus [17]): inactive |
| – | – | 120 | 64 | CCCCCCCCC(=CCn1oc(=O)n(CC(=O)O)c1=O)c1cccc(OCc2nc(-c3ccc(C(F)(F)F)cc3)oc2C)c1 | – |
| Not significant | Not significant | – | 58 | CC/C(=C\c1cccc(OCc2nc(-c3ccc(C(F)(F)F)cc3)oc2C)c1)n1oc(=O)[nH]c1=O | IC50 [15]: Not significant; Decrease (Mus musculus [16]): 24% |
| – | – | 370 | 76 | CCCC/C(=C\Cn1oc(=O)[nH]c1=O)c1cccc(OCc2nc(-c3ccc(C(F)(F)F)cc3)oc2-c2ccccc2)c1 | – |
| – | – | 850 | 24 | Cc1oc(-c2ccc(C(F)(F)F)cc2)nc1COc1cccc(/C(=C/Cn2oc(=O)n(CC(=O)O)c2=O)c2ccccc2)c1 | – |

From ChEMBL document CHEMBL1132971, “New azolidinediones as inhibitors of protein tyrosine phosphatase 1B with antihyperglycemic properties” (J Med Chem, 2000)
